# Screening data: PubChem, several laboratories
# ALR inh: blocks human ALR sulfhydryl oxidase activity; P55789; purified ALR, DTT oxidation, H2O2 HRP-luminol luminescence; inhibition, % (concentration not given with the values); 290,000 tested, 3.8% active; AID 485317;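 active means mean replicate inhibition above about 79%, with every replicate also reaching it, limit read from the data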
# M18AAP inhibitor: blocks P. falciparum M18 aspartyl aminopeptidase; recombinant PfM18AAP, H-Glu-NHMec fluorogenic cleavage; inhibition, % at 7.35 µM; 290,000 tested, 1.2% active; AID 1822;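 active means inhibition above the campaign mean inhibition over all tested compounds plus 3 SD, cut at about 28% in these data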;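 further: 0% = plate median of test compound wells and 100% = 2 mM ZnCl2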
# HDAC3 inhib: blocks human histone deacetylase 3; O15379; recombinant HDAC3, fluorogenic peptide/trypsin coupled, fluorescence; 320,000 tested, 0.15% active; AID 2718; inhibition, % at 8.3 µM; in the data active means inhibition above about 26%, passing the limit was not always enough
# Rtt109 HAT inh: inhibitors of Candida albicans Rtt109/Vps75 histone acetyltransferase; Q5AAJ8; purified Rtt109/Vps75, ThioGlo CoA-SH fluorescence, 4 h; inhibition, % at 34.9 µM; 330,000 tested, 0.16% active;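 active means inhibition of at least 50% in every replicate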
# FAS TE block: inhibitors of human fatty acid synthase thioesterase domain | recombinant FAS-TE, OMFH fluorogenic substrate, fluorescence endpoint | inhibition, % at 15 µM | 360,000 tested, 0.67% active | AID 602261;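 active means compounds whose normalised, plate-corrected inhibition of enzyme fluorescence in the single-dose primary screen is 50% or more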;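 further: 0% = DMSO with enzyme and 100% = substrate without enzyme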
# UCH37 inh: blocks the human deubiquitinase UCH37; Q9Y5K5; purified proteasome/UCH37, Ub-AMC cleavage fluorescence; inhibition, % (no concentration beside the values); 330,000 tested, 0.33% active;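 active means mean inhibition over replicate wells above about 20%, limit read from the data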;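 further: 0% = compound-free wells with enzyme and 100% = wells lacking proteasome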
# Target sequence (Q9Y5K5 whole entry, looked up): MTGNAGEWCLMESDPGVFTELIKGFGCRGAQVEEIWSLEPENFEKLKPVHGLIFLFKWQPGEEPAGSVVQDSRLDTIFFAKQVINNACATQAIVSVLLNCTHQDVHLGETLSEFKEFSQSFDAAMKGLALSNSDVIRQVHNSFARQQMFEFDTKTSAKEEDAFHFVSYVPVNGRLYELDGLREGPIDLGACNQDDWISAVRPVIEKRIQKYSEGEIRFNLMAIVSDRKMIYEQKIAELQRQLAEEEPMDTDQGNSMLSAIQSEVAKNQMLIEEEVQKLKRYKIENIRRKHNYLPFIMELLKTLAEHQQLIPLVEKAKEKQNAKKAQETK
#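 Material: human UCH37 enzyme supplied as purified proteasome complex. Measure: % inhibition of Ub-AMC cleavage fluorescence. Medium: pH 7.4 Tris-HCl (50 mM) with ovalbumin, ATP-MgCl2, DTT. Times: 30 min preincubation with enzyme, 25 min cleavage at room temperature. Detection: AMC fluorescence intensity at 355/460 nm.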
# FAS-TE inh conf: FAS thioesterase (human) inhibition, confirmation | recombinant FAS-TE, OMFH fluorogenic substrate, fluorescence | 2,300 tested, 45% active | inhibition, % at 15 µM | AID 624325 | shares compounds with FAS TE block;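 active means compounds inhibiting the enzyme by at least 50% at 15 µM in any one of the replicates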;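 further: 0% = enzyme with DMSO only and 100% = wells lacking enzyme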
# * hit, by the source's call; x = no result given. A selection: hits, their analogues and other compounds. The true share with any hit is near 4.6%.
SMILES,ALR inh,M18AAP inhibitor,HDAC3 inhib,Rtt109 HAT inh,FAS TE block,UCH37 inh,FAS-TE inh conf
Cc1ccc2nc(-c3ccc(CN4CCC(n5c(=O)[nH]c6ccccc65)CC4)cc3)c(-c3ccccc3)nc2c1,x,x,x,x,72*,x,12
C=CCn1c(=O)c(C=Nc2c(OC)cccc2[N+](=O)[O-])c(O)n(CCCC)c1=O,-28,-9,-1,1,70*,6,20
CC[n+]1c(/C=C/C=C/c2ccc(N(C)C)cc2)sc2ccccc21,x,-4,1,-9,-4,19,x
COc1cc(C=NNP(=S)(c2ccccc2)c2ccccc2)ccc1O,x,x,x,x,x,2,x
O=S(=O)(c1cc(Cl)cc(Cl)c1)N1Cc2cc(-c3ccccc3)ccc2-n2nncc2C1,x,x,x,x,86*,x,10
COc1ccc(CCn2c(O)c(C=Nc3ccccc3F)c(=O)[nH]c2=O)cc1OC,-8,0,3,-1,-4,-14,x
CCOC(=O)c1c(N=CC2C(=O)NC(=O)NC2=O)sc2c1CCC2,x,x,x,x,x,1,x
CN(Cc1cccc(-c2cccnc2)c1)C(=O)Oc1ccc([N+](=O)[O-])cc1,x,x,x,x,51*,x,25
Cn1cc([C@@H]2C[C@H]3CN(Cc4cccc(Cl)c4)C(=O)[C@]34CCCN24)c2ccccc21,-22,3,2,0,2,5,x
CCOC(=O)[C@]12Cc3cc(OC)ccc3[C@H]1N(C1CCCCC1)C(=O)c1cc(OC)ccc12,x,x,x,x,62*,x,16
CCOC(=O)c1c(N=CC2C(=O)NC(=S)NC2=O)sc2c1CCC2,x,x,x,x,x,4,x
Oc1ccc(C=NNP(=S)(c2ccccc2)c2ccccc2)cc1,x,x,x,x,x,4,x
O=C(O)Cn1cc(/C=C2\C(=O)NC(=O)N(c3ccc(F)cc3)C2=O)c2ccccc21,-15,15,2,x,x,x,x
COc1cccc(C(c2nnnn2-c2c(C)cccc2C)N2CCC(n3c(=O)[nH]c4ccccc43)CC2)c1OC (configuration not stated),x,x,x,x,82*,x,4
COc1ccc(C(c2nnnn2-c2ccc3c(c2)OCCO3)N2CCC(n3c(=O)[nH]c4ccccc43)CC2)cc1 (configuration not stated),x,x,x,x,54*,x,15
COC(=O)C1=C(c2cccc3c2S(=O)(=O)c2ccccc2-3)C[C@@H]2CC[C@H]1N2C(=O)N1CCc2cc(OC)c(OC)cc2C1,1,x,2,9,68*,3,31
O=C1NCN(c2ccccc2)C12CCN(C(c1ccccc1OC(F)(F)F)c1nnnn1-c1ccc3c(c1)OCCO3)CC2 (configuration not stated),x,x,x,x,82*,x,30
CCOc1ccc2nc(N=Nc3c(O)[nH]c(=O)[nH]c3=O)sc2c1,9,0,6,14,2,19,x
COC(=O)C1=C(c2ccccc2OCc2ccccc2)C[C@@H]2CC[C@H]1N2C(=O)NCCCOC(C)C,-8,x,3,9,0,3,x
Nc1ccccc1C(=O)OCCc1ccccc1,-12,x,-10,4,22,-57,x
COc1ccc([N+](=O)[O-])cc1N=Cc1c(O)n(CCc2ccccc2)c(=O)n(C(C)C)c1=O,-8,-9,1,x,72*,5,-3
CCOC(=O)[C@]12Cc3cc(C)ccc3[C@H]1N(C1CCCCC1)C(=O)c1cc(OC)ccc12,x,x,x,x,85*,x,40*
Cn1cc(C=C(C#N)C#N)c2ccccc21,-16,-2,1,-17,63*,3,-20
O=Cc1cn(Cc2cccc([N+](=O)[O-])c2)c2ccccc12,-16,-15,0,-3,55*,1,59*
